Experimental data taken from ChEMBL document CHEMBL2346521, “Synthesis, structure-activity relationship studies, and identification of novel 5,6,7,8-tetrahydroimidazo[1,5-a]pyrazine derivatives as dual orexin receptor antagonists. Part 1” (Bioorg Med Chem Lett, 2013).

Experiments:
[1] = target: T1, Orexin receptor type 2 (Homo sapiens, UniProt O43614); experiment: Antagonist activity at human OX2 receptor expressed in CHO cells assessed as inhibition of orexin A-induced calcium influx by FLIPR assay; format: functional, cell-based
T1 sequence (O43614 whole entry): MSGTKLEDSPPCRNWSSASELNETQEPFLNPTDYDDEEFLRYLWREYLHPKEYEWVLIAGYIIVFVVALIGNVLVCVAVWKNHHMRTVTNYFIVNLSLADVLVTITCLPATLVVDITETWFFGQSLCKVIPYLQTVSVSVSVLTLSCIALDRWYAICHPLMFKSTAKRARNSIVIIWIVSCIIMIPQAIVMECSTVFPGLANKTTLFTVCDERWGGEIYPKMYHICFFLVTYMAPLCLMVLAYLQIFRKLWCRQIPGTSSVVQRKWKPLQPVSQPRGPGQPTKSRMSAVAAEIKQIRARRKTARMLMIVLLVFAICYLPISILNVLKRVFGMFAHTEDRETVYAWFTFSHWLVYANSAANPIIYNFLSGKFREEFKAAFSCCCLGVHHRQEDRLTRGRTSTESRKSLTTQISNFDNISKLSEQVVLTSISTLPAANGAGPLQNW
Outline: (§1)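 CHO cells stably expressing human OX1R or OX2R, loaded at 37 °C, 5% CO₂ with the calcium dye fluo-3 AM, then washed. Antagonist added at a range of concentrations before an approximately EC₈₀ orexin A challenge. Ca²⁺ mobilization read by FLIPR. IC₅₀ taken as the concentration giving 50% inhibition of the orexin A-induced calcium response, reported in nM.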

[2] = target: T2, Orexin/Hypocretin receptor type 1 (Homo sapiens, UniProt O43613); experiment: Antagonist activity at human OX1 receptor expressed in CHO cells assessed as inhibition of orexin A-induced calcium influx by FLIPR assay; format: functional, cell-based; outline: as §1
T2 sequence (O43613 whole entry): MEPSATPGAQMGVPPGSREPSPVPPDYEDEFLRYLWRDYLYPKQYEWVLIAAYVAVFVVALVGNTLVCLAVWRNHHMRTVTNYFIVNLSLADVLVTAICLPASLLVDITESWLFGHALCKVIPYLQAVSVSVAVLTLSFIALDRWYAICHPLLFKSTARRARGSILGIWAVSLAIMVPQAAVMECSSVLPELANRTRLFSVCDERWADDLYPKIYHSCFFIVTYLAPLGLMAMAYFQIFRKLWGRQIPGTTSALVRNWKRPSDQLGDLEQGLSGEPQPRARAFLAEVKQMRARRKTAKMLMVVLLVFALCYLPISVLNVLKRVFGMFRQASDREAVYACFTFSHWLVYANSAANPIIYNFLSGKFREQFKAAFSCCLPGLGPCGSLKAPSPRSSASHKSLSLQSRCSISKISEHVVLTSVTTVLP

[3] = Drug uptake in Wistar rat brain at 100 mg/kg, po after 3 hrs; format: ADME, organism-based; design: dose 100 mg/kg, route oral; conditions: read-out: Drug uptake
Outline: (§2)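 Male Wistar rats dosed orally at 100 mg/kg. Brain and plasma sampled 3 h after dosing. Total compound levels given as nM and as ng/g (brain) or ng/ml (plasma). Brain/plasma ratio calculated from these total concentrations.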

[4] = Ratio of drug level in brain to plasma in Wistar rat at 100 mg/kg, po after 3 hrs; format: ADME, organism-based; design: dose 100 mg/kg, route oral; conditions: read-out: BPR; outline: as §2
[5] = Plasma protein binding in human; format: ADME, cell-free; conditions: read-out: PPB
[6] = Plasma concentration in Wistar rat at 100 mg/kg, po after 3 hrs; format: ADME, organism-based; design: dose 100 mg/kg, route oral; outline: as §2

Structure (SMILES)	IC50 [1] [nM]	IC50 [2] [nM]	concentration at 3 h [3] [nM]	Kp at 3 h [4]	fraction unbound [5]	concentration at 3 h [6] [nM]
CCCc1nc(CC)n2c1C(CCc1ccc(C(F)(F)F)cc1)N([C@@H](C(=O)NC)c1ccccc1)CC2 (stereo partly specified)	225	> 10000	–	–	–	–
CCc1nc(C2CC2)c2n1CCN([C@@H](C(=O)NC)c1ccccc1)[C@H]2CCc1ccc(C(F)(F)F)cc1	29	4170	–	–	–	–
CCc1nc(C(F)(F)F)c2n1CCN([C@@H](C(=O)NC)c1ccccc1)[C@H]2CCc1ccc(C(F)(F)F)cc1	11	1070	–	–	–	–
CCc1nc(SC)c2n1CCN([C@@H](C(=O)NC)c1ccccc1)[C@H]2CCc1ccc(C(F)(F)F)cc1	14	85	–	–	–	–
CNC(=O)[C@@H](c1ccccc1)N1CCn2c(CC3CC3)nc(Cl)c2[C@@H]1CCc1ccc(C(F)(F)F)cc1	35	1430	–	–	–	–
CCc1nc(C)c2n1CCN([C@@H](C(=O)NC)c1ccccc1)C2CCc1ccc(C(F)(F)F)cc1 (mixture of isomers)	24	> 10000	–	–	–	–
CCc1nc(I)c2n1CCN([C@@H](C(=O)NC)c1ccccc1)C2CCc1ccc(C(F)(F)F)cc1 (mixture of isomers)	23	717	–	–	–	–
CCc1nc(OC)c2n1CCN([C@@H](C(=O)NC)c1ccccc1)C2CCc1ccc(C(F)(F)F)cc1 (mixture of isomers)	73	134	–	–	–	–
CCc1nc(C(N)=O)c2n1CCN([C@@H](C(=O)NC)c1ccccc1)C2CCc1ccc(C(F)(F)F)cc1 (mixture of isomers)	194	> 10000	–	–	–	–
CCc1ncc2n1CCN([C@@H](C(=O)NC)c1ccccc1)C2CCc1ccc(C(F)(F)F)cc1 (mixture of isomers)	194	> 10000	–	–	–	–

Further lines, results first:

IC50 [1] [nM]	IC50 [2] [nM]	concentration at 3 h [3] [nM]	Kp at 3 h [4]	fraction unbound [5]	concentration at 3 h [6] [nM]	Structure (SMILES)
2900	> 10000	–	–	–	–	CCc1nc(C(C)C)c2n1CCN([C@@H](C(=O)NC)c1ccccc1)C2CCc1ccc(C(F)(F)F)cc1 (stereo partly specified)
9	40	303	0.07	0.01	4210	CCc1nc(Cl)c2n1CCN([C@@H](C(=O)NC)c1ccccc1)[C@H]2CCc1ccc(C(F)(F)F)cc1
107	283	–	–	–	–	CCc1nc(Cl)c2n1CCN([C@@H](C(=O)NC)c1ccccc1)[C@@H]2CCc1ccc(C(F)(F)F)cc1
38	492	–	–	–	–	CCc1nc(C(=O)NC)c2n1CCN([C@@H](C(=O)NC)c1ccccc1)C2CCc1ccc(C(F)(F)F)cc1 (stereo partly specified)
111	344	–	–	–	–	CCc1nc(C(=O)N(C)C)c2n1CCN([C@@H](C(=O)NC)c1ccccc1)C2CCc1ccc(C(F)(F)F)cc1 (stereo partly specified)
13	90	–	–	–	–	CNC(=O)[C@@H](c1ccccc1)N1CCn2c(C)nc(Cl)c2[C@@H]1CCc1ccc(C(F)(F)F)cc1
60	459	–	–	–	–	CCCc1nc(Cl)c2n1CCN([C@@H](C(=O)NC)c1ccccc1)[C@H]2CCc1ccc(C(F)(F)F)cc1
11	313	–	–	–	–	CNC(=O)[C@@H](c1ccccc1)N1CCn2c(C(C)C)nc(Cl)c2[C@@H]1CCc1ccc(C(F)(F)F)cc1
9	31	385	0.06	0.01	6400	CNC(=O)[C@@H](c1ccccc1)N1CCn2c(C3CC3)nc(Cl)c2[C@@H]1CCc1ccc(C(F)(F)F)cc1
20	> 10000	–	–	–	–	CCc1nc(CC)n2c1C(CCc1ccc(C(F)(F)F)cc1)N([C@@H](C(=O)NC)c1ccccc1)CC2 (mixture of isomers)
2750	3980	–	–	–	–	CCOc1nc(CC)n2c1C(CCc1ccc(C(F)(F)F)cc1)N([C@@H](C(=O)NC)c1ccccc1)CC2 (mixture of isomers)
10	537	–	–	–	–	CCc1nc(C#N)c2n1CCN([C@@H](C(=O)NC)c1ccccc1)C2CCc1ccc(C(F)(F)F)cc1 (mixture of isomers)
25	1650	–	–	–	–	CNC(=O)[C@@H](c1ccccc1)N1CCn2c(COC)nc(Cl)c2[C@@H]1CCc1ccc(C(F)(F)F)cc1 (mixture of isomers)
23	150	–	–	–	–	C=Cc1nc(CC)n2c1C(CCc1ccc(C(F)(F)F)cc1)N([C@@H](C(=O)NC)c1ccccc1)CC2 (single isomer, unassigned)
